Data set [1] addresses Voltage-gated inwardly rectifying potassium channel KCNH2 (Homo sapiens, UniProt Q12809). Description: Displacement of [3H]dofetilide from HEK cells expressing hERG voltage dependent IKr potassium channel Kv11.1. For orientation: Displacement assays read how much labelled ligand stays bound in the presence of the test substance.
In data set [2] the target is T1, Adrenergic receptor alpha-1 (Rattus norvegicus, UniProt P15823+P23944+P43140).
T1 sequence (P15823 whole entry): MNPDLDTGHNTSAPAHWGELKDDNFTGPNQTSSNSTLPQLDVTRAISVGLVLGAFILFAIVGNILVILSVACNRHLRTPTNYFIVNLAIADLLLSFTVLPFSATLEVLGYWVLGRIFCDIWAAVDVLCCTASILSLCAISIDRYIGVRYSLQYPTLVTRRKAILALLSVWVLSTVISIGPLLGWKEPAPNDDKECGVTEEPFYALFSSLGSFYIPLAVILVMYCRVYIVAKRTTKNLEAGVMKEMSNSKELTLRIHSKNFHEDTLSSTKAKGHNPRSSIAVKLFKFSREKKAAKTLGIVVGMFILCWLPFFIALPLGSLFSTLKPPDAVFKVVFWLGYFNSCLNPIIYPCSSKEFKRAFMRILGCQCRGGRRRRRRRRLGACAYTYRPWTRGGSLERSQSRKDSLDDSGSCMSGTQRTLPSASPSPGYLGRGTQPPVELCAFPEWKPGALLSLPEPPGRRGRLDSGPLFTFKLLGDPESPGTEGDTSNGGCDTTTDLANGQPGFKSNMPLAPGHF
T1 sequence (P23944 whole entry): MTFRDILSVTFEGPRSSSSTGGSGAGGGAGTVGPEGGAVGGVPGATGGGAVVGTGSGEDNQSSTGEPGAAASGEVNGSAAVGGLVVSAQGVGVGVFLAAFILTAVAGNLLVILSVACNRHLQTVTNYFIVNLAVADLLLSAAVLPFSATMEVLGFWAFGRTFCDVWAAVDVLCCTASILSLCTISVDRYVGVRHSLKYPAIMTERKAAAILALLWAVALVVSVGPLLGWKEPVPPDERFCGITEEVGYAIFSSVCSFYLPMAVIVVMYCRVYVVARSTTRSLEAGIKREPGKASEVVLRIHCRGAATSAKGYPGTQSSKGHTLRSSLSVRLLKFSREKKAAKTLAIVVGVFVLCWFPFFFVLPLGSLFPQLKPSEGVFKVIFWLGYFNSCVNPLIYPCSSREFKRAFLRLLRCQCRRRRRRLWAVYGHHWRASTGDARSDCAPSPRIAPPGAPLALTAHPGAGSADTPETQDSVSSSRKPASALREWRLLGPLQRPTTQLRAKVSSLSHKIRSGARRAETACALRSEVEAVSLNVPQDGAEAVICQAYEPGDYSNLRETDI
T1 sequence (P43140 whole entry): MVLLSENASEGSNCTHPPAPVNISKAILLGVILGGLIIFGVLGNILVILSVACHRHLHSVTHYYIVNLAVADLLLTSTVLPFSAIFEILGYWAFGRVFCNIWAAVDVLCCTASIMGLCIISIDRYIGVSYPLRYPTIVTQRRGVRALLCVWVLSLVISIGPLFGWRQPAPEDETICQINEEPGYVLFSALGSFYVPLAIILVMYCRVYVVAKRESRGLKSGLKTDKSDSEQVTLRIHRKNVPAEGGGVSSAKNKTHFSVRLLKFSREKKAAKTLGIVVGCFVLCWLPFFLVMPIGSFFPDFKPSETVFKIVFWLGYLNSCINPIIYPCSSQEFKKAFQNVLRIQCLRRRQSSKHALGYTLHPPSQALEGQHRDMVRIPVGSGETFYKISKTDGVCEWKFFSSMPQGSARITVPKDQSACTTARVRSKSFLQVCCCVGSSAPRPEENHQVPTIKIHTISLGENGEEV
Description: Ability to displace [3H]-prazosin binding to rat cortical membranes expressing Alpha-1 adrenergic receptors.

Data set [3] in a line: Area under the concentration-time curve for 0-4 hr after 2 mg/kg po in rat. The format is ADME, organism-based. Conditions: in vivo. The arrangement: time < 4 hr, dose 2 mg/kg, route oral. In a few lines: (§1)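 Male Sprague-Dawley rats (~300 g) gavaged at 2 mg/kg (5 mL/kg of 0.5% methocel A4C suspension), five rats; one rat culled per time point up to 4 h for blood. Samples get internal standard and are extracted into ethyl acetate, then LC-MS single ion recording.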

A short description of data set [4]: Terminal half-life following iv dosing in rat. The format is ADME, organism-based. The following applies: in vivo.
Data set [5] can be described thus: Maximum blood concentration after oral dosing at 2 mg/kg in rat. It counts as ADME, organism-based. The arrangement: dose 2 mg/kg, route oral. In a few lines:
as §1

The target in data set [6] is D(2) dopamine receptor (Homo sapiens, UniProt P14416). Description: Ability to displace [3H]spiperone binding to CHO cells stably expressing dopamine receptor D2. The format is cell-based.
Chain of D(2) dopamine receptor (P14416 whole entry): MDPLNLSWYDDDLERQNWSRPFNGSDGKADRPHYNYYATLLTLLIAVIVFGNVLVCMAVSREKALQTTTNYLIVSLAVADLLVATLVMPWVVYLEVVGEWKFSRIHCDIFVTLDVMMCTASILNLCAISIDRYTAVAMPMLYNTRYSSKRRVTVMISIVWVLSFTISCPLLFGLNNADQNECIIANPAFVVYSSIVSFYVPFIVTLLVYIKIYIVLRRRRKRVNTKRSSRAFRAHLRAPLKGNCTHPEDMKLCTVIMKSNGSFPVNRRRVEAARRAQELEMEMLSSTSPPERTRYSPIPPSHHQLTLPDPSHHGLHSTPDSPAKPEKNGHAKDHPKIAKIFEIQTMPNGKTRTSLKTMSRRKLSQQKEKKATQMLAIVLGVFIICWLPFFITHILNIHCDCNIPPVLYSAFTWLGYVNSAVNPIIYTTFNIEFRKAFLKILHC
For data set [7], the target named is T2, 5-hydroxytryptamine receptor 2C (Homo sapiens, UniProt P28335).
T2 sequence (P28335 whole entry): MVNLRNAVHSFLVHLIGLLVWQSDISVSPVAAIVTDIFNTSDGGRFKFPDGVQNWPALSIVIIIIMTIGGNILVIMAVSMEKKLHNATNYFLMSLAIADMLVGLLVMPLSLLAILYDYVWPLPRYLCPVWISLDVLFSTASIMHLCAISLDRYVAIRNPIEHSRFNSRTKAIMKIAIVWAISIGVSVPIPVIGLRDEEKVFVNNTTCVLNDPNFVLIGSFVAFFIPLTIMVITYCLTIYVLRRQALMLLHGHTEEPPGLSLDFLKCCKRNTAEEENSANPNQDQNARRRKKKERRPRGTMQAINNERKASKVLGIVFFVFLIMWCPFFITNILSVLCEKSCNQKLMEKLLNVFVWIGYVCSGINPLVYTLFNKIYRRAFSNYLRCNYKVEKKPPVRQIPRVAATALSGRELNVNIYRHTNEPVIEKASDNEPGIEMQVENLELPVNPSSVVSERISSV
Description: Ability to displace [3H]mesulergine binding to human 5-hydroxytryptamine 2C receptor stably expressed in CHO cells. It counts as cell-based.

Data set [8] is described as follows: Bioavailability in rat (dose 0.5-2 mg/kg i.v. and p.o.). The format is ADME, organism-based. Conditions: in vivo, po. In a few lines:
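Male Sprague-Dawley rats (~300 g), jugular-cannulated, three per route. Dosing by i.v. tail-vein bolus and oral gavage, each in a suitable vehicle. Serial jugular blood samples taken; plasma extracted with ethyl acetate against an internal standard. Analysis by LC-MS with single ion recording. F from model-independent parameters.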

The target in data set [9] is 5-hydroxytryptamine receptor 2A (Homo sapiens, UniProt P28223). The data set is described as follows: Ability to displace [3H]ketanserin binding to human 5-hydroxytryptamine 2A receptor stably expressed in CHO cells. The format is cell-based. In a few lines: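 Membranes from CHO cells stably expressing human 5-HT2A, homogenized in 50 mM Tris-HCl pH 7.5, at 2 mg wet weight/mL. Ki from nonlinear least-squares regression, geometric mean of at least three determinations.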
Chain of 5-hydroxytryptamine receptor 2A (P28223 whole entry): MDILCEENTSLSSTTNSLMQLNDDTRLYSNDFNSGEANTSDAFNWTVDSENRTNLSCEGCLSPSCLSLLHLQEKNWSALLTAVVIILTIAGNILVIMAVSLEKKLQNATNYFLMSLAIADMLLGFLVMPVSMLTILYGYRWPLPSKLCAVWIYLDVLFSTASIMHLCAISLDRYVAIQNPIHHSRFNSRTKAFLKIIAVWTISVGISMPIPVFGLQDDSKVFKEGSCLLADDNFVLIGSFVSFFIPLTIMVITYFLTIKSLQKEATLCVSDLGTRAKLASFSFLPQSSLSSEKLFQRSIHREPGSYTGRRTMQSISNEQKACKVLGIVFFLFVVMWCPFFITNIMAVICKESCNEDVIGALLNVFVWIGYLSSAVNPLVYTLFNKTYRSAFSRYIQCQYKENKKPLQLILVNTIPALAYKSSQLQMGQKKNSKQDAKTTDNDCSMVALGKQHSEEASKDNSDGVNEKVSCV

Data set [10] can be described thus: Terminal half-life following iv dosing in dog. The following applies: in vivo. The format is ADME, organism-based, Canis lupus familiaris. An outline of the steps:
(§2)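 Female Beagle dogs (10-12 kg), three per route; i.v. cephalic-vein bolus (1 mL/kg PEG 300/water) and oral gavage (5 mL/kg of 0.5% methocel A4C suspension), 0.5-2 mg/kg. Serial blood to 24 h; plasma extracted with ethyl acetate, LC-MS. Model-independent bioavailability and terminal half-life after i.v. dosing.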

Data set [11] can be described thus: Bioavailability in dog (dose 0.5-2 mg/kg i.v. and p.o.). The following applies: in vivo, po. The format is ADME, organism-based, Canis lupus familiaris. In a few lines:
as §2

The nature of data set [12]: Terminal half-life following iv dosing in rat, measured over 48 hr. The format is ADME, organism-based. Conditions: in vivo.
Data set [13] in a line: Terminal half-life following iv dosing in dog, measured over 48 hr. It counts as ADME, organism-based, Canis lupus familiaris. The following applies: in vivo.

Chain of Voltage-gated inwardly rectifying potassium channel KCNH2 (Q12809 whole entry): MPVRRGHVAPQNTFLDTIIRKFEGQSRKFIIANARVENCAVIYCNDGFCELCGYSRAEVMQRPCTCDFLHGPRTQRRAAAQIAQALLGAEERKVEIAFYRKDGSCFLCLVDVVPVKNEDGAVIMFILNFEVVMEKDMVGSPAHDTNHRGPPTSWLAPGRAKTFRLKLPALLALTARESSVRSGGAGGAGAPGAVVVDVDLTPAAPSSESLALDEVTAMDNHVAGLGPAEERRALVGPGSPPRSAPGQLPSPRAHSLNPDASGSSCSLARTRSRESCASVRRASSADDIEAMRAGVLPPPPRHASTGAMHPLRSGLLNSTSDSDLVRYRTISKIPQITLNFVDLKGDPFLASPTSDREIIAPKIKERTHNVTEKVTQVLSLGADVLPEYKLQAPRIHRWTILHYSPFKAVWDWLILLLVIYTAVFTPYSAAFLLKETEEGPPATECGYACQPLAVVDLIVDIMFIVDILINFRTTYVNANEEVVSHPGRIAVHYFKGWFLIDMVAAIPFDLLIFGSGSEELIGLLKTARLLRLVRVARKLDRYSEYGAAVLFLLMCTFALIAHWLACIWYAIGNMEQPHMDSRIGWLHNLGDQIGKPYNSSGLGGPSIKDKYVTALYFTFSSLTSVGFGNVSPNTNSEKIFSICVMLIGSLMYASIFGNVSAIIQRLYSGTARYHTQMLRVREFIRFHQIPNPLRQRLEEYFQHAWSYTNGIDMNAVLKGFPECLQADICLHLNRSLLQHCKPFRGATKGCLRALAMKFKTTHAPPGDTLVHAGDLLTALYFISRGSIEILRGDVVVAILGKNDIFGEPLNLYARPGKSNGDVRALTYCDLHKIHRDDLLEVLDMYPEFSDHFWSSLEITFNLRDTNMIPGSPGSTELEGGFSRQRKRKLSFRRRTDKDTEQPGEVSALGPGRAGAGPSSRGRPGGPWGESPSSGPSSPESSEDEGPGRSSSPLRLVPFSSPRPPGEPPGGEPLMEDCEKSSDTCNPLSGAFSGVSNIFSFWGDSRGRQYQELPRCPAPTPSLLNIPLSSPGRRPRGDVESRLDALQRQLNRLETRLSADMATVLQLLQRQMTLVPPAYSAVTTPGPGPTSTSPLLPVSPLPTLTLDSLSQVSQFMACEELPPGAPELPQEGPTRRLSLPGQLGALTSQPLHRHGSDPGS

One may read the Ki as the equilibrium dissociation constant of an inhibitor or competing ligand from its target. Higher therefore signals lower affinity. What is called AUC(0-t) is exposure summed from dosing to a finite time, without extrapolation to infinity. A lower AUC(0-t) goes with less exposure. The half-life is the time in which the quantity being followed falls by half. One may read the Cmax as the peak of the concentration-time curve. Usually bioavailability stands for the share of a dose that reaches the circulation, judged against a reference dose that is usually intravenous. Higher therefore signals good availability. On to `c1ccc(CCN2[C@@H]3CC[C@H]2CC(c2c(-c4ccccc4)[nH]c4ccccc24)C3)cc1` (some centres undefined), for which the Ki in [1] came to 18 nM; in data set [2], 250 nM; in [6], 1000 nM; in data set [7], 400 nM; in [9] it was 1.2 nM. In data set [3], the exposure AUC(0-t) at 4 h worked out at 126 ng·h/mL. This compound also had a half-life in [4] of 2.3 h. In data set [5], this compound yielded a maximum concentration (Cmax) of 210 ng/mL. The bioavailability in [8] was found to be 18%.

For the compound `O=C1NCCN1CCN1CCCC(c2c(-c3ccccc3)[nH]c3ccccc23)C1` (centres undefined), the exposure AUC(0-t) at 4 h in [3] is 217 ng·h/mL. The compound further yielded a maximum concentration (Cmax) in [5] of 85 ng/mL. The inhibitory constant (Ki) in data set [6] was more than 1300 nM; in data set [7], 2500 nM; in data set [9] it was 26 nM.

For `c1ccc(CCN2CCC(c3c(-c4ccccc4)[nH]c4ccccc34)CC2)cc1`, the half-life in data set [10] was 9.8 h; in data set [4], 5.3 h. The Ki was determined as 25 nM in data set [2], 350 nM in data set [6] and 0.48 nM in [9]. The compound also returned a bioavailability in data set [11] of 4%.

In the case of `c1ccc(-c2[nH]c3ccccc3c2C2CCCNC2)cc1` (centres undefined), the Ki was 21 nM in [2], more than 1300 nM in data set [6], 89 nM in [7] and 0.99 nM in data set [9]. In [3], this compound had an AUC(0-t) at 4 h of 47 ng·h/mL. The same compound had a Cmax in data set [5] of 26 ng/mL.

`CN1CCCC(c2c(-c3ccccc3)[nH]c3ccccc23)C1` (centres undefined): the Ki in [1] stood at 9600 nM; in data set [2], 30 nM; in data set [6], 28 nM; in data set [7], 150 nM; in data set [9], 4.7 nM.

`O=C(Nc1ccccc1)c1[nH]c2cc(F)ccc2c1[C@@H]1CNCC[C@H]1F`: the inhibition constant Ki in data set [2] was 3.9 nM; in data set [6], more than 1600 nM; in [7], 48 nM; in [9], 0.09 nM. Besides, the AUC(0-t) at 4 h in data set [3] came to 8 ng·h/mL. In data set [5], the Cmax amounted to 3 ng/mL.

With `F[C@@H]1CCNC[C@H]1c1c(-c2ccccc2)[nH]c2ccccc12`, the half-life was 7.4 h in data set [10] and 1.4 h in data set [4]. For the same compound, the inhibitory constant (Ki) in data set [2] was 25 nM; in data set [6], more than 1700 nM; in [7], 19 nM; in data set [9], 0.43 nM. For the same compound, the bioavailability came to 37% in [11] and 18% in [8].

Regarding `Fc1ccc2[nH]c(-c3ccccc3)c([C@@H]3CNCC[C@H]3F)c2c1`, the inhibition constant (Ki) in [1] was more than 7000 nM; in data set [2], 210 nM; in [6] it was more than 1600 nM; in data set [7], 500 nM; in [9], 4 nM.

As for `Fc1ccc2c([C@@H]3CNCC[C@H]3F)c(-c3ccccc3)[nH]c2c1`, the figures for the half-life in data set [12] and in [13] were 12 h and 6.4 h, respectively.

Take `Fc1ccc(-c2[nH]c3cc(F)ccc3c2[C@@H]2CNCC[C@H]2F)cc1`: the Ki was found to be 1600 nM in data set [1]; 2.9 nM in [2]; 900 nM in [6]; 19 nM in [7]; 0.12 nM in data set [9]. The exposure AUC(0-t) at 4 h in [3] amounted to 350 ng·h/mL. In addition, the Cmax in data set [5] came to 149 ng/mL.
